Activity calls are given as the source filed them. No cut-off for these calls is given here.
Columns and labels:
[1] = target: T1, Vitamin D3 receptor (Mus musculus) (UniProt P48281); assay: Activation of VDR in mouse ASZ001 cells assessed as upregulation of CYP24A1 mRNA expression at 5 uM after 24 hrs by RT-PCR analysis relative to DMSO-treated control; assay type: cell-based
T1 sequence (whole entry): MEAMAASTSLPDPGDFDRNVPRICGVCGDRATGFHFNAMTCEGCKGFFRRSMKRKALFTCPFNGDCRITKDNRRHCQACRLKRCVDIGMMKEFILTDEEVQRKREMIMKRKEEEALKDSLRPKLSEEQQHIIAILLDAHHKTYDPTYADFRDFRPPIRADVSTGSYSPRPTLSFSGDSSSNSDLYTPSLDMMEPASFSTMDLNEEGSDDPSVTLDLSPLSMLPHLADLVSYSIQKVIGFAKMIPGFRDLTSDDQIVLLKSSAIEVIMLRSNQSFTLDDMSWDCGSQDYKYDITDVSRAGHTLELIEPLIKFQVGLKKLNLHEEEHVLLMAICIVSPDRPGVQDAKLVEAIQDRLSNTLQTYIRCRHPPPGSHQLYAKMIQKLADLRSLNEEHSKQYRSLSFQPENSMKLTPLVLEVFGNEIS
In short: (§1)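 Cyp24A1 mRNA read by qPCR after 24 h exposure at 5 μM. Up-regulation normalized to DMSO control, set to 1.0.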

[2] = Inhibition of hedgehog signaling pathway-mediated PTCH mRNA expression in mouse ASZ001 cells up to 10 uM after 24 hrs by RT-PCR analysis; assay type: cell-based
[3] = system: C3H 10T1/2; assay: Effect on CYP24A1 RNA level in non-targeting siRNA treated mouse C3H10T1/2 cells at 5 uM after 24 hrs by qPCR analysis; assay type: functional, cell-based
In short: (§2)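 C3H10T1/2 cells transfected 24 h after seeding with mouse VDR-specific or nontargeting siRNA plus Lipofectamine 2000 in medium with 0.5% FBS for 6 h, then complete medium overnight. Treated 24 h post-transfection (5 μM; calcitriol 0.5 μM). RNA and cDNA prepared 24 h later (48 h post-transfection), then qPCR of VDR, Gli1 and Cyp24A1. Representative experiment in triplicate.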

[4] = Activation of hedgehog signaling pathway in non-targeting siRNA treated mouse C3H10T1/2 cells assessed as effect on VDR expression at 5 uM after 24 hrs by qPCR analysis; assay type: cell-based; conditions: C3H 10T1/2; in short: as §2
[5] = Inhibition of hedgehog signaling pathway-mediated GLI1 mRNA expression in mouse C3H10T1/2 cells assessed as residual activity at 5 uM after 24 hrs by RT-PCR analysis relative to 20alpha-hydroxycholesterol/22(S)-hydroxycholesterol; assay type: cell-based; conditions: C3H 10T1/2
In short: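 C3H10T1/2 cells co-treated with analogue and the oxysterol Hh activators 20α-hydroxycholesterol plus 22(S)-hydroxycholesterol (5 μM each) for 24 h. Gli1 mRNA measured by qPCR as % of OHC-only control (100%). Analogue at 5 μM, or at 0.5 μM where stated.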

[6] = Activation of hedgehog signaling pathway in VDR-knockdown mouse C3H10T1/2 cells assessed as effect on VDR expression at 5 uM after 24 hrs by qPCR analysis; assay type: cell-based; conditions: C3H 10T1/2; in short: as §2
[7] = Inhibition of hedgehog signaling pathway-mediated PTCH mRNA expression in human DaOY cells after 24 hrs by RT-PCR analysis; assay type: cell-based
In short: (§3)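 ASZ001 (murine BCC) or DAOY (human medulloblastoma) cells given analogue at a range of concentrations. Gli1 and Ptch mRNA quantified by qPCR. IC50 given as mean ± SEM of at least two experiments in triplicate.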

[8] = Inhibition of hedgehog signaling pathway-mediated GLI1 mRNA expression in human DaOY cells after 24 hrs by RT-PCR analysis; assay type: cell-based; in short: as §3
[9] = Inhibition of hedgehog signaling pathway in VDR-knockdown mouse C3H10T1/2 cells assessed as downregulation of GLI1 expression at 5 uM after 24 hrs by qPCR analysis; assay type: cell-based; conditions: C3H 10T1/2; in short: as §2
[10] = Inhibition of hedgehog signaling pathway in non-targeting siRNA treated mouse C3H10T1/2 cells assessed as effect on VDR expression at 5 uM after 24 hrs by qPCR analysis; assay type: cell-based; conditions: C3H 10T1/2; in short: as §2
[11] = Inhibition of hedgehog signaling pathway in non-targeting siRNA treated mouse C3H10T1/2 cells assessed as downregulation of GLI1 expression at 5 uM after 24 hrs by qPCR analysis; assay type: cell-based; conditions: C3H 10T1/2; in short: as §2
[12] = Inhibition of hedgehog signaling pathway in VDR-knockdown mouse C3H10T1/2 cells assessed as effect on VDR expression at 5 uM after 24 hrs by qPCR analysis; assay type: cell-based; conditions: C3H 10T1/2; in short: as §2
[13] = target: T2, Vitamin D3 receptor (Homo sapiens) (UniProt P11473); assay: Activation of VDR in human DaOY cells assessed as upregulation of CYP24A1 mRNA expression at 5 uM after 24 hrs by RT-PCR analysis relative to DMSO-treated control; assay type: cell-based; in short: as §1
T2 sequence (whole entry): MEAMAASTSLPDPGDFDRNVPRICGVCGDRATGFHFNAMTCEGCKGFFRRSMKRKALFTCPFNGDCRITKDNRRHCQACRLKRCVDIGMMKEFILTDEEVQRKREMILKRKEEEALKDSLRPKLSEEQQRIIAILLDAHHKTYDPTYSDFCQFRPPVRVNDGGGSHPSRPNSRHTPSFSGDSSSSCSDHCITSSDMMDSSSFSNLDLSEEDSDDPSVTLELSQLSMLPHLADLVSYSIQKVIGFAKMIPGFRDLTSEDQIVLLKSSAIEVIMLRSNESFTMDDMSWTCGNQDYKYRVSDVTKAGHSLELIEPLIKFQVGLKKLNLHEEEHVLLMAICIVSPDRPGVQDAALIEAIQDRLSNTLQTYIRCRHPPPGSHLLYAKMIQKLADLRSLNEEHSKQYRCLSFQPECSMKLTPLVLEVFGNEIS

[14] = target: Protein smoothened (Homo sapiens) (UniProt Q99835); assay: Displacement of BODIPY-cyclopamine from full length human SMO receptor overexpressed in HEK293T cells up to 10 uM after 4 hrs by flow cytometric analysis; assay type: cell-based; conditions: HEK-293T
In short: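 HEK293T cells transfected overnight with Myc-tagged full-length human Smo plasmid, split, then 2 days post-transfection incubated in DMEM/10% FBS with BODIPY-cyclopamine (5 nM) and test compound at 37 °C for 4 h. Cells trypsinized and resuspended in PBS. Bound BODIPY-cyclopamine read by flow cytometry. Transfection checked by anti-Myc staining. Representative experiment in triplicate.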

[15] = target: T1, Vitamin D3 receptor (Mus musculus); assay: Activation of VDR in mouse C3H10T1/2 cells assessed as upregulation of CYP24A1 mRNA expression at 5 uM after 24 hrs by RT-PCR analysis relative to DMSO-treated control; assay type: cell-based; conditions: C3H 10T1/2; in short: as §1
[16] = target: Protein smoothened (Homo sapiens) (UniProt Q99835); assay: Displacement of BODIPY-cyclopamine from full length human SMO receptor overexpressed in HEK293T cell membranes up to 10 uM after 5 hrs by fluorescence polarization assay; conditions: HEK-293T
In short: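 Membranes from HEK293T cells transfected with full-length human Smo, collected 24 h post-transfection. Cells lysed in hypotonic buffer (50 mM Tris-HCl, 1 mM EDTA, pH 7.5, protease inhibitors) by syringe passage. Membranes pelleted at 20000g after a 500g spin. Membranes (10 μg/well) incubated with BODIPY-cyclopamine (5 nM) and compound at 30 °C for 5 h. Fluorescence polarization at ex 485/em 528. Triplicate.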

[17] = Inhibition of hedgehog signaling pathway-mediated GLI1 mRNA expression in mouse ASZ001 cells after 24 hrs by RT-PCR analysis; assay type: cell-based; conditions: ASZ001, 24 h; in short: as §3
[18] = Inhibition of hedgehog signaling pathway-mediated GLI1 mRNA expression in mouse C3H10T1/2 cells after 24 hrs by RT-PCR analysis in presence of GDC-0449; assay type: cell-based; conditions: C3H 10T1/2
[19] = Inhibition of hedgehog signaling pathway-mediated PTCH mRNA expression in mouse C3H10T1/2 cells after 24 hrs by RT-PCR analysis; assay type: cell-based; conditions: C3H 10T1/2, 24 h
In short: (§4)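 OHC-stimulated C3H10T1/2 cells (20α- and 22(S)-hydroxycholesterol, 5 μM each) given analogue at a range of concentrations. Gli1 and Ptch mRNA quantified by qPCR. IC50 given as mean ± SEM of at least two experiments run in triplicate.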

[20] = Inhibition of hedgehog signaling pathway-mediated GLI1 mRNA expression in mouse C3H10T1/2 cells after 24 hrs by RT-PCR analysis; assay type: cell-based; conditions: for inhibition: C3H 10T1/2; for IC50: C3H 10T1/2, 24 h; in short: as §4
[21] = Inhibition of hedgehog signaling pathway in non-targeting siRNA treated mouse C3H10T1/2 cells assessed as effect on VDR expression at 0.5 uM after 24 hrs by qPCR analysis; assay type: cell-based; conditions: C3H 10T1/2
[22] = Activation of hedgehog signaling pathway in non-targeting siRNA treated mouse C3H10T1/2 cells assessed as effect on VDR expression at 0.5 uM after 24 hrs by qPCR analysis; assay type: cell-based; conditions: C3H 10T1/2
[23] = system: C3H 10T1/2; assay: Effect on CYP24A1 RNA level in non-targeting siRNA treated mouse C3H10T1/2 cells at 0.5 uM after 24 hrs by qPCR analysis; assay type: functional, cell-based
[24] = Inhibition of hedgehog signaling pathway in VDR-knockdown mouse C3H10T1/2 cells assessed as effect on VDR expression at 0.5 uM after 24 hrs by qPCR analysis; assay type: cell-based; conditions: C3H 10T1/2
[25] = Activation of hedgehog signaling pathway in VDR-knockdown mouse C3H10T1/2 cells assessed as effect on VDR expression at 0.5 uM after 24 hrs by qPCR analysis; assay type: cell-based; conditions: C3H 10T1/2
[26] = system: C3H 10T1/2; assay: Effect on CYP24A1 RNA level in VDR-knockdown mouse C3H10T1/2 cells at 5 uM after 24 hrs by qPCR analysis; assay type: functional, cell-based

Sequence of Protein smoothened (Homo sapiens) (Q99835 whole entry): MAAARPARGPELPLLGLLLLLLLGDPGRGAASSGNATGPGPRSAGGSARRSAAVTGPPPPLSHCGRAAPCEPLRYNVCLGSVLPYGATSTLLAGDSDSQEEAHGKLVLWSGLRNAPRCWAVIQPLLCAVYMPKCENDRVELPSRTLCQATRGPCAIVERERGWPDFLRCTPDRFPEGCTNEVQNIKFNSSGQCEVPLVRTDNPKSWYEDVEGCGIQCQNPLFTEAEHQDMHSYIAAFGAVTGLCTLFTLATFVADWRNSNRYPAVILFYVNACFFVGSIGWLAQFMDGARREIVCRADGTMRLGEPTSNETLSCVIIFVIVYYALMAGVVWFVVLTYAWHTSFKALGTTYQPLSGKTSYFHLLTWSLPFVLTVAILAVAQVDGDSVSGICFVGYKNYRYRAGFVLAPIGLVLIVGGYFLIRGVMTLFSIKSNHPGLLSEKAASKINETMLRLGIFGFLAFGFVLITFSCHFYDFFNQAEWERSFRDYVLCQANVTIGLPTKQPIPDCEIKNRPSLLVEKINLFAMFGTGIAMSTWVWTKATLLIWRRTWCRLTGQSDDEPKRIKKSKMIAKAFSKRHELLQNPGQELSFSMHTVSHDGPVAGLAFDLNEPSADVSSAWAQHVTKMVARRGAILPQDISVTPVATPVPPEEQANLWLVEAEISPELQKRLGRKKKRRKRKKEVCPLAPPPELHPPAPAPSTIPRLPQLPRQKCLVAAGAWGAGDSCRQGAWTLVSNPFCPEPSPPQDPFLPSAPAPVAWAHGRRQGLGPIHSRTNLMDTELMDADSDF

Compound	fold change (FC) [1]	Activity [3]	Activity [4]	Activity [5] [%]	Activity [6]	IC50 [7] [µM]	IC50 [8] [µM]	inhibition [10]	inhibition [12]	fold change (FC) [13]	inhibition [14]	fold change (FC) [15]	inhibition [16]	IC50 [17] [µM]	inhibition [18]	IC50 [19] [µM]	inhibition [20]	IC50 [20] [µM]	other results
C=C1CC[C@H](O)C/C1=C/C=C1\CCC[C@]2(C)[C@@H]([C@H](C)CCCC(C)C)CC[C@@H]12 [CHOLECALCIFEROL]	764	Active	Active	35.7	Active	> 10	> 10	Active	Active	149	inactive	8340	inactive	2.1	Active	2.9	Dose-dependent effect	4.1	inhibition [2]: inactive; inhibition [9]: inactive; inhibition [11]: Active
C=C1/C(=C\C=C2/CCC[C@]3(C)[C@@H]([C@H](C)CCCC(C)(C)O)CC[C@@H]23)C[C@@H](O)C[C@@H]1O																			inhibition [21]: Active; Activity [22]: Active; Activity [23]: Active; inhibition [24]: Active; Activity [25]: Active
CC(C)CCC[C@@H](C)[C@H]1CC[C@H]2[C@@H](OC(=O)c3cccc(O)c3)CCC[C@]12C	1.9	Active	inactive	1.9	inactive	3.6	3.7	inactive	inactive	1.9	inactive	22.2	inactive	5.2	Active	1.1	Dose-dependent effect	0.74	Activity [26]: inactive

Reference: ChEMBL document CHEMBL3259768, “Structure-activity relationships for vitamin D3-based aromatic a-ring analogues as hedgehog pathway inhibitors” (J Med Chem, 2014)
